Experimental data reported in ChEMBL document CHEMBL2034874, “5-acetyl-2-arylbenzimidazoles as antiviral agents. Part 4” (Eur J Med Chem, 2012).

Columns and labels:
[1] = tested on: Coxsackievirus B5; assay: Antiviral activity against Coxsackie virus type B5 Ohio-1 ATCC VR-29 infected in african green monkey Vero-76 cells assessed as reduction in viral plaque after 3 days by crystal violet staining; format: functional, organism-based; settings: Enterovirus B, Ohio-1 ATCC VR-29, Vero 76, 72 h
Procedure, shortened: (§1)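 Vero-76 monolayers (2×10^5 cells/well) infected for 2 h at 50–100 PFU/well. Unadsorbed virus removed. D-MEM with 1% inactivated FBS, 0.75% methylcellulose and serial compound dilutions added. Incubation at 37 °C for 3 days (CVB-5, HSV-1) or 5 days (RSV). Fixed and stained with 50% ethanol/0.8% crystal violet, then plaques counted. EC50 by linear regression versus untreated controls.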

[2] = tested on: Vesicular stomatitis Indiana virus; assay: Antiviral activity against Vesicular stomatitis virus indiana ATCC VR-1540 infected in african green monkey Vero-76 cells assessed as reduction in viral plaque after 2 days by crystal violet staining; format: functional, organism-based; settings: ATCC VR-1540, Vero 76, 48 h
[3] = tested on: Vaccinia virus; assay: Antiviral activity against Vaccinia virus Elstree-Lister ATCC VR-1549 infected in african green monkey Vero-76 cells assessed as reduction in viral plaque after 3 days by crystal violet staining; format: functional, organism-based; settings: Orthopoxvirus vaccinia, Elstree-Lister ATCC VR-1549, Vero 76, 72 h
[4] = Antiviral activity against Human respiratory syncytial virus A2 ATCC VR-1540 infected in african green monkey Vero-76 cells assessed as reduction in viral plaque after 5 days by crystal violet staining; format: functional, cell-based; settings: ATCC VR-1540, Vero 76, 120 h; procedure, shortened: as §1
[5] = tested on: Yellow fever virus; assay: Antiviral activity against Yellow fever virus 17D infected in BHK21 cells assessed as inhibition of virus-induced cytopathogenicity after 3 to 4 days by MTT assay; format: functional, cell-based; settings: BHK-21
[6] = Cytotoxicity against african green monkey Vero 76 cells after 48 to 96 hrs by MTT assay; format: cell-based; settings: chlorocebus sabaeus
[7] = tested on: Human alphaherpesvirus 1; assay: Antiviral activity against Herpes simplex virus type 1 KOS ATCC VR-1493 infected in african green monkey Vero-76 cells assessed as reduction in viral plaque after 3 days by crystal violet staining; format: functional, organism-based; settings: Human alphaherpesvirus 1, KOS ATCC VR1493, Vero 76, 72 h; procedure, shortened: as §1
[8] = Cytotoxicity against BHK21 cells by MTT assay; format: cell-based, Mesocricetus auratus; settings: hamster, BHK-21 cells
Procedure, shortened: (§2)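 Mock-infected MDBK (6×10^5 cells/mL, MEM-E with 10% horse serum) or BHK (1×10^6 cells/mL, MEM-E with 10% FBS) cells incubated with serial compound dilutions at 37 °C and 5% CO2. Viability measured by MTT after 48–96 h. CC50 by linear regression against untreated controls.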

[9] = Cytotoxicity against MDBK cells after 48 to 96 hrs by MTT assay; format: cell-based, Bos taurus; settings: cattle; procedure, shortened: as §2
[10] = Antiviral activity against BVDV1 NADL ATCC VR-534 infected in MDBK cells assessed as inhibition of virus-induced cytopathogenicity after 3 to 4 days by MTT assay; format: functional, cell-based, Bovine viral diarrhea virus 1-NADL; settings: Bovine viral diarrhea virus isolates and strains, ATCC VR-534, MDBK
Procedure, shortened: (§3)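 BHK (5×10^4/well) or MDBK (3×10^4/well) cells grown to confluent monolayers overnight, infected at m.o.i. 0.01 in maintenance MEM-Earl with 0.5% inactivated FBS. Serially diluted compounds added after 1 h. Viability read by MTT after 3–4 days at 37 °C. Values are expressed as % of untreated controls, and EC50 is derived by linear regression. Duplicate samples.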

[11] = tested on: Mammalian orthoreovirus 1; assay: Antiviral activity against Reovirus 1 3651 ATCC VR-214 infected in BHK21 cells assessed as inhibition of virus-induced cytopathogenicity after 3 to 4 days by MTT assay; format: functional, organism-based; settings: Mammalian orthoreovirus 1, 3651 ATCC VR-214, BHK-21; procedure, shortened: as §3
[12] = tested on: Poliovirus 1; assay: Antiviral activity against Polio virus type 1 strain sabin ATCC VR-1562 infected in african green monkey Vero-76 cells assessed as reduction in viral plaque after 2 days by crystal violet staining; format: functional, cell-based, Human poliovirus 1 strain Sabin; settings: Enterovirus C, ATCC VR-1562, Vero 76, 48 h
[13] = tested on: Human immunodeficiency virus 1; assay: Antiviral activity against HIV1 3B infected in human MT4 cells assessed as inhibition of virus-induced cytopathogenicity after 4 days by MTT assay; format: functional, organism-based; settings: Human immunodeficiency virus 1, 3B, MT4, 96 h
Procedure, shortened: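 MT-4 cells (1×10^4/well) in RPMI with serial compound dilutions, infected with HIV-1 IIIB at 100 CCID50 (m.o.i. 0.01). Viability measured by MTT after 4 days at 37 °C. EC50 for 50% protection from cytopathogenicity obtained by linear regression against untreated controls.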

[14] = Cytotoxicity against human MT4 cells after 96 hrs by MTT assay; format: cell-based
Procedure, shortened: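 Exponentially growing MT-4 cells seeded at 1×10^5 cells/mL in RPMI-1640 with 10% FBS and incubated with serial compound dilutions at 37 °C and 5% CO2. Viability measured by MTT after 96 h. CC50 by linear regression against untreated controls.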

Row | Compound | EC50 [1] [µM] | EC50 [2] [µM] | EC50 [3] [µM] | EC50 [4] [µM] | EC50 [5] [µM] | CC50 [6] [µM] | EC50 [7] [µM] | CC50 [8] [µM] | CC50 [9] [µM] | EC50 [10] [µM] | EC50 [11] [µM] | EC50 [12] [µM] | EC50 [13] [µM] | CC50 at 96 h [14] [µM]
1 | C/C(=N\NC(N)=O)c1ccc2c(c1)nc(-c1ccc(Cl)cc1)n2C1CCCCC1 | > 100 | > 100 | > 100 | > 100 | > 100 | > 100 | > 100 | > 100 | > 100 | > 100 | > 100 | > 100 |  | 
2 | Nc1ccc(-c2nc3cc(Cl)c(Cl)cc3[nH]2)c2ccccc12 |  |  |  |  | 16 |  |  |  |  |  |  |  |  | 
3 | Cc1cc2nc(-c3cccc4ccccc34)[nH]c2cc1C |  |  |  |  | 6 |  |  |  |  |  |  |  |  | 
4 | CC(=O)c1ccc2[nH]c(-c3ccccc3)nc2c1 | > 100 | > 100 | > 100 | > 100 | > 100 | > 100 | > 100 | > 100 | > 100 | 100 | > 100 | > 100 |  | 
5 | C/C(=N\NC(N)=O)c1ccc2c(c1)nc(-c1ccccn1)n2C1CCCCC1 | > 100 | > 100 | > 100 | > 100 | > 100 | > 100 | > 100 | > 100 | > 100 | > 100 | > 100 | > 100 |  | 
6 | COc1ccc(-c2nc3cc(/C(C)=N/NC(N)=O)ccc3[nH]2)cc1 |  |  |  |  |  |  |  |  | 25 | 11 |  |  |  | 
7 | C/C(=N\NC(N)=O)c1ccc2c(c1)nc(-c1ccc(C(F)(F)F)cc1)n2C1CCCCC1 | > 100 | > 100 | > 100 | > 100 | > 100 | > 100 |  | > 100 | > 100 | > 100 | > 100 | > 100 |  | 
8 | O=[N+]([O-])c1ccc2[nH]c(-c3ccccc3)nc2c1 |  |  |  |  |  |  |  |  |  | 1.5 |  |  |  | 
9 | C/C(=N\O)c1ccc2[nH]c(-c3ccc(Cl)cc3)nc2c1 |  |  |  |  | > 33 |  |  | 33 | 37 | 18 |  |  | > 20 | 20
10 | C/C(=N\NC(N)=O)c1ccc2[nH]c(C3CCCCC3)nc2c1 | > 100 | > 100 | > 100 | > 100 | > 100 | > 100 | > 100 | > 100 | > 100 | 44 | > 100 | > 100 |  | 
11 | O=[N+]([O-])c1ccc(-c2nc3cc(Cl)c(Cl)cc3[nH]2)cc1 |  |  | 0.1 |  |  |  |  |  |  |  |  |  |  | 
12 | COc1ccc(-c2nc3cc(/C(C)=N/NC(N)=O)ccc3n2C2CCCCC2)cc1 |  |  |  |  |  |  |  |  | 54 | > 54 |  |  |  | 
13 | Nc1nc2c(ncn2COCCO)c(=O)[nH]1 [ACYCLOVIR] |  |  |  |  |  | > 100 |  |  |  |  |  |  |  | 
14 | CC(=O)c1ccc2[nH]c(/C=C/c3ccc([N+](=O)[O-])cc3)nc2c1 |  |  |  |  |  |  |  |  |  | 1.7 |  |  |  | 
15 | C/C(=N\NC(N)=O)c1ccc2c(c1)nc(-c1ccccc1)n2C1CCCCC1 | > 100 | > 100 | > 100 | > 100 | > 100 | > 100 | > 100 | > 100 | > 100 | > 100 | > 100 | > 100 |  | 
16 | C/C(=N\NC(N)=O)c1ccc2[nH]c(-c3ccc(C(F)(F)F)cc3)nc2c1 | > 100 | > 100 | > 100 | > 100 | > 100 | > 100 | > 100 | > 100 | > 100 | 45 | > 100 | > 100 |  | 
